According to ChEMBL document CHEMBL1153576, “Novel ureas and thioureas of 15-membered azalides with antibacterial activity against key respiratory pathogens” (Eur J Med Chem, 2009):
Values after ≈ are worked out from the molar mass of the structure shown.

Key:
Format in all cases: functional
Streptococcus pyogenes [1] = assay: Antibacterial activity against efflux-mediated macrolide-resistance Streptococcus pyogenes after 16 to 22 hrs by broth microdilution method
Summary of the method: (§1)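 Two-fold serial dilutions in microdilution trays, following the CLSI dilution standard for aerobic bacteria. Medium was Mueller–Hinton broth with 5% horse serum for streptococci. Stocks were made at 5 mg/ml in DMF. Inoculum came from a direct colony suspension adjusted by turbidity to about 5 × 10⁴ CFU/well final. Incubation was at 35 °C for 16–22 h. MIC is the lowest concentration completely inhibiting growth (99% inhibition).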

Streptococcus pyogenes [2] = assay: Antibacterial activity against erythromycin-susceptible Streptococcus pyogenes after 16 to 22 hrs by broth microdilution method
Summary of the method: (§2)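 Streptococci tested by CLSI broth microdilution in Mueller–Hinton broth with 5% horse serum, using two-fold serial dilutions. Compounds were dissolved in DMF at 5 mg/ml (stock). Inoculum was a turbidity-adjusted direct colony suspension giving about 5 × 10⁴ CFU/well. Trays were held at 35 °C for 16–22 h. MIC is the lowest concentration completely inhibiting growth (99%).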

Streptococcus pneumoniae [3] = assay: Antibacterial activity against constitutive macrolide-lincosamide-streptogramin-resistant Streptococcus pneumoniae after 16 to 22 hrs by broth microdilution method; summary of the method: as §1
Streptococcus pneumoniae [4] = assay: Antibacterial activity against erythromycin-susceptible Streptococcus pneumoniae after 16 to 22 hrs by broth microdilution method; summary of the method: as §2
Staphylococcus aureus = assay: Antibacterial activity against Staphylococcus aureus ATCC 29213 after 16 to 22 hrs by broth microdilution method
Summary of the method: (§3)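 Broth microdilution per the CLSI approved standard (sixth edition), using two-fold serial dilutions of compound in Mueller–Hinton broth. Stocks at 5 mg/ml in DMF. Inoculum came from a direct colony suspension adjusted by turbidity to about 5 × 10⁴ CFU/well final. Trays were incubated at 35 °C for 16–22 h. MIC is the lowest concentration completely inhibiting growth (99% inhibition).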

Streptococcus pyogenes [5] = assay: Antibacterial activity against inducible macrolide-lincosamide-streptogramin-resistant Streptococcus pyogenes 16 to 22 hrs by broth microdilution method; summary of the method: as §1
Streptococcus pneumoniae [6] = assay: Antibacterial activity against efflux-mediated macrolide-resistant Streptococcus pneumoniae after 16 to 22 hrs by broth microdilution method; summary of the method: as §1
Enterococcus faecalis = assay: Antibacterial activity against Enterococcus faecalis ATCC 29212 after 16 to 22 hrs by broth dilution method; summary of the method: as §3
Escherichia coli = assay: Antibacterial activity against Escherichia coli ATCC 25922 after 16 to 22 hrs by broth dilution method; summary of the method: as §3
Moraxella catarrhalis = assay: Antibacterial activity against Moraxella catarrhalis ATCC 23246 after 16 to 22 hrs by broth dilution method; summary of the method: as §3
Haemophilus influenzae = assay: Antibacterial activity against Haemophilus influenzae ATCC 49247 after 16 to 22 hrs by broth dilution method
Summary of the method: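 Microdilution trays following the CLSI standard, with two-fold serial dilutions in supplemented broth suited to H. influenzae. DMF stocks at 5 mg/ml. Inoculum prepared from a turbidity-adjusted direct colony suspension to about 5 × 10⁴ CFU/well final. Incubated at 35 °C for 16–22 h. MIC is the lowest concentration giving complete (99%) growth inhibition.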

Structure (SMILES) | MIC (Streptococcus pyogenes [1]) | MIC (Streptococcus pyogenes [2]) | MIC (Streptococcus pneumoniae [3]) | MIC (Streptococcus pneumoniae [4]) | MIC (Staphylococcus aureus) | MIC (Streptococcus pyogenes [5]) | MIC (Streptococcus pneumoniae [6]) | MIC (Enterococcus faecalis) | MIC (Escherichia coli) | MIC (Moraxella catarrhalis) | MIC (Haemophilus influenzae)
CC[C@H]1OC(=O)[C@H](C)[C@@H](O[C@H]2C[C@@](C)(OC)[C@@H](O)[C@H](C)O2)[C@H](C)[C@@H](O[C@@H]2O[C@H](C)C[C@H](N(C)C)[C@H]2O)[C@](C)(O)C[C@@H](C)CN(CCCNC(=S)Nc2ccccc2)[C@H](C)[C@@H](O)[C@]1(C)O | 16 µg/mL (≈ 17.3 µM) | ≤ 0.125 µg/mL | > 64 µg/mL | ≤ 0.125 µg/mL | 0.5 µg/mL (≈ 0.539 µM) | 8 µg/mL (≈ 8.63 µM) | 16 µg/mL (≈ 17.3 µM) | 8 µg/mL (≈ 8.63 µM) | 8 µg/mL (≈ 8.63 µM) | 2 µg/mL (≈ 2.16 µM) | 4 µg/mL (≈ 4.31 µM)
CC[C@H]1OC(=O)[C@H](C)[C@@H](O[C@H]2C[C@@](C)(OC)[C@@H](O)[C@H](C)O2)[C@H](C)[C@@H](O[C@@H]2O[C@H](C)C[C@H](N(C)C)[C@H]2O)[C@](C)(O)C[C@@H](C)CN(CCCN(CCC#N)C(=O)NC(C)c2cccc3ccccc23)[C@H](C)[C@@H](O)[C@]1(C)O (some centres not stated) | 8 µg/mL (≈ 7.67 µM) | ≤ 0.125 µg/mL | 16 µg/mL (≈ 15.3 µM) | ≤ 0.125 µg/mL | 2 µg/mL (≈ 1.92 µM) | 8 µg/mL (≈ 7.67 µM) | 32 µg/mL (≈ 30.7 µM) | 16 µg/mL (≈ 15.3 µM) | 32 µg/mL (≈ 30.7 µM) | 0.5 µg/mL (≈ 0.48 µM) | 2 µg/mL (≈ 1.92 µM)
CC[C@H]1OC(=O)[C@H](C)[C@@H](O[C@H]2C[C@@](C)(OC)[C@@H](O)[C@H](C)O2)[C@H](C)[C@@H](O[C@@H]2O[C@H](C)C[C@H](N(C)C)[C@H]2O)[C@](C)(O)C[C@@H](C)CN(CCCNC(=S)Nc2cccc3ccccc23)[C@H](C)[C@@H](O)[C@]1(C)O | 4 µg/mL (≈ 4.09 µM) | ≤ 0.125 µg/mL | > 64 µg/mL | ≤ 0.125 µg/mL | 1 µg/mL (≈ 1.02 µM) | 4 µg/mL (≈ 4.09 µM) | 4 µg/mL (≈ 4.09 µM) | 8 µg/mL (≈ 8.19 µM) | 8 µg/mL (≈ 8.19 µM) | 1 µg/mL (≈ 1.02 µM) | 2 µg/mL (≈ 2.05 µM)
CC[C@H]1OC(=O)[C@H](C)[C@@H](O[C@H]2C[C@@](C)(OC)[C@@H](O)[C@H](C)O2)[C@H](C)[C@@H](O[C@@H]2O[C@H](C)C[C@H](N(C)C)[C@H]2O)[C@](C)(O)C[C@@H](C)CN(CCCN(CCC#N)C(=O)Nc2ccccc2)[C@H](C)[C@@H](O)[C@]1(C)O | 32 µg/mL (≈ 33.2 µM) | ≤ 0.125 µg/mL | > 64 µg/mL | ≤ 0.125 µg/mL | 1 µg/mL (≈ 1.04 µM) | 16 µg/mL (≈ 16.6 µM) | 32 µg/mL (≈ 33.2 µM) | 32 µg/mL (≈ 33.2 µM) | 32 µg/mL (≈ 33.2 µM) | 4 µg/mL (≈ 4.15 µM) | 8 µg/mL (≈ 8.3 µM)
CC[C@H]1OC(=O)[C@H](C)[C@@H](O[C@H]2C[C@@](C)(OC)[C@@H](O)[C@H](C)O2)[C@H](C)[C@@H](O[C@@H]2O[C@H](C)C[C@H](N(C)C)[C@H]2O)[C@](C)(O)C[C@@H](C)CN(CCCNC(=O)NCc2ccccc2)[C@H](C)[C@@H](O)[C@]1(C)O | 8 µg/mL (≈ 8.65 µM) | ≤ 0.125 µg/mL | > 64 µg/mL | ≤ 0.125 µg/mL | 0.5 µg/mL (≈ 0.54 µM) | 4 µg/mL (≈ 4.32 µM) | 16 µg/mL (≈ 17.3 µM) | 16 µg/mL (≈ 17.3 µM) | 8 µg/mL (≈ 8.65 µM) | 1 µg/mL (≈ 1.08 µM) | 2 µg/mL (≈ 2.16 µM)
CC[C@H]1OC(=O)[C@H](C)[C@@H](O[C@H]2C[C@@](C)(OC)[C@@H](O)[C@H](C)O2)[C@H](C)[C@@H](O[C@@H]2O[C@H](C)C[C@H](N(C)C)[C@H]2O)[C@](C)(O)C[C@@H](C)CN(CCCNC(=O)Nc2ccc3ccccc3c2)[C@H](C)[C@@H](O)[C@]1(C)O | 4 µg/mL (≈ 4.16 µM) | ≤ 0.125 µg/mL | 16 µg/mL (≈ 16.6 µM) | ≤ 0.125 µg/mL | 1 µg/mL (≈ 1.04 µM) | 2 µg/mL (≈ 2.08 µM) | 4 µg/mL (≈ 4.16 µM) | 8 µg/mL (≈ 8.32 µM) | 16 µg/mL (≈ 16.6 µM) | 0.25 µg/mL (≈ 0.26 µM) | 2 µg/mL (≈ 2.08 µM)
CC[C@H]1OC(=O)[C@H](C)[C@@H](O[C@H]2C[C@@](C)(OC)[C@@H](O)[C@H](C)O2)[C@H](C)[C@@H](O[C@@H]2O[C@H](C)C[C@H](N(C)C)[C@H]2O)[C@](C)(O)C[C@@H](C)CN(CCCNC(=O)NC(C)c2cccc3ccccc23)[C@H](C)[C@@H](O)[C@]1(C)O (some centres not stated) | 8 µg/mL (≈ 8.09 µM) | ≤ 0.125 µg/mL | 16 µg/mL (≈ 16.2 µM) | ≤ 0.125 µg/mL | 1 µg/mL (≈ 1.01 µM) | 2 µg/mL (≈ 2.02 µM) | 16 µg/mL (≈ 16.2 µM) | 8 µg/mL (≈ 8.09 µM) | 32 µg/mL (≈ 32.3 µM) | 0.25 µg/mL (≈ 0.253 µM) | 2 µg/mL (≈ 2.02 µM)
